Holding throughout (type): functional
Assay [1] has as its system H4. The assay can be described thus: Decrease in FYVE-RFP+ vesicle intensity per cell in human H4 cells after 8 hrs relative to control. Set-up: concentration or dose not given beside the values. The method in brief: (§1)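 H4 cells stably expressing FYVE-RFP (H4-FYVE), grown in DMEM with 10% FBS, penicillin/streptomycin and 2 mM L-glutamine at 37°C, 5% CO2, seeded in 96-well plates and exposed to compound. Fixed in 4% paraformaldehyde, nuclei stained with 3 μg/ml DAPI, FYVE-RFP+ vesicles quantified by high-throughput fluorescence microscopy against DMSO control. Triplicate wells, mean ± SD.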

Assay [2] relates to H4. The assay can be described thus: Increase in light chain 3-GFP+ autophagosome vesicle number per cell in human H4 cells at 9.0 uM after 24 hrs by high throughput fluorescence microscopy relative to control. The method in brief:
(§2)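 H4 cells stably expressing LC3-GFP, grown in DMEM with 10% FBS, penicillin/streptomycin and 2 mM L-glutamine at 37°C, 5% CO2. Cells were seeded in 96-well plates and exposed to library compounds at 3–12 μM for 24 h, then fixed in 4% paraformaldehyde and stained with 3 μg/ml DAPI. LC3-GFP spot number, size and intensity were measured by high-throughput fluorescence microscopy and expressed relative to DMSO. Triplicates, mean ± SD.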

The subject of assay [3] is H4. The assay can be described thus: Increase in long-lived protein degradation in human H4 cells after 2 hrs relative to control. Also on record: concentration or dose not given beside the values.
Assay [4] concerns H4. The assay can be described thus: Increase in long-lived protein degradation in human H4 cells after 4 hrs relative to control. Set-up: concentration or dose not given beside the values.
Assay [5] deals with H4. The assay can be described thus: Increase in long-lived protein degradation in human H4 cells after 24 hrs relative to control. Set-up: concentration or dose not given beside the values.
Assay [6] has as its system H4. The assay can be described thus: Increase in light chain 3-GFP+ autophagosome vesicle area per cell in human H4 cells at 9.0 uM after 24 hrs by high throughput fluorescence microscopy relative to control. The method in brief:
(§3)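 H4 cells stably expressing LC3-GFP, seeded in 96-well plates and exposed to compound for 24 h; screening concentrations were 3–12 μM, with rapamycin 0.22 μM and bafilomycin A1 0.40 μM. Cells fixed in 4% paraformaldehyde and stained with 3 μg/ml DAPI. Number, size and intensity of LC3-GFP spots measured by high-throughput fluorescence microscopy and expressed as percent of DMSO-treated wells. Rapamycin was the positive control. Triplicate wells, mean ± SD; experiments repeated three times.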

Assay [7] relates to H4. The assay can be described thus: Increase in long-lived protein degradation in human H4 cells after 1 hr relative to control. Also on record: concentration or dose not given beside the values.
For assay [8], the system named is H4. The assay can be described thus: Induction of light chain 3-GFP level in human H4 cells at 9.0 uM after 24 hrs by high throughput fluorescence microscopy relative to control. The method in brief: as §2
Assay [9] concerns H4. Put plainly: Decrease in FYVE-RFP+ vesicle intensity per cell in human H4 cells after 4 hrs relative to control. Set-up: concentration or dose not given beside the values. The method in brief: as §1
Assay [10] has as its system H4. The assay can be described thus: Increase in light chain 3-GFP+ autophagosome vesicle intensity per cell in human H4 cells at 9.0 uM after 24 hrs by high throughput fluorescence microscopy relative to control. The method in brief:
(§4)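 H4 cells stably expressing LC3-GFP were grown in DMEM with 10% FBS and 2 mM L-glutamine at 37°C, 5% CO2. They were exposed to each compound for 24 h, with DMSO as negative and rapamycin as positive control. Cells were then fixed in 4% paraformaldehyde and stained with 3 μg/ml DAPI. High-throughput fluorescence imaging scored LC3-GFP spot number, size and intensity, expressed relative to DMSO. Mean ± SD of triplicates; experiments repeated three times.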

The subject of assay [11] is H4. The assay can be described thus: Decrease in FYVE-RFP+ vesicle intensity per cell in human H4 cells after 2 hrs relative to control. Set-up: concentration or dose not given beside the values. The method in brief: as §1
The subject of assay [12] is H4. The assay can be described thus: Effect on FYVE-RFP+ vesicle intensity per cell in human H4 cells after 8 hrs relative to control. Set-up: concentration or dose not given beside the values. The method in brief: as §1
Assay [13] has as its system H4. The assay can be described thus: Increase in light chain 3-GFP+ autophagosome vesicle number per cell in human H4 cells at 8.8 uM after 24 hrs by high throughput fluorescence microscopy relative to control. The method in brief:
as §2

Assay [14] relates to H4. Put plainly: Effect on FYVE-RFP+ vesicle intensity per cell in human H4 cells after 2 hrs relative to control. Set-up: concentration or dose not given beside the values. The method in brief: as §1
In assay [15] the test system is H4. The assay can be described thus: Induction of light chain 3-GFP level in human H4 cells at 8.8 uM after 24 hrs by high throughput fluorescence microscopy relative to control. The method in brief:
as §2

For assay [16], the system named is H4. Put plainly: Effect on FYVE-RFP+ vesicle intensity per cell in human H4 cells after 4 hrs relative to control. Also on record: concentration or dose not given beside the values. The method in brief:
as §1

Assay [17] concerns H4. Put plainly: Increase in light chain 3-GFP+ autophagosome vesicle intensity per cell in human H4 cells at 8.8 uM after 24 hrs by high throughput fluorescence microscopy relative to control. The method in brief:
as §4

Assay [18] has as its system H4. The assay can be described thus: Increase in light chain 3-GFP+ autophagosome vesicle area per cell in human H4 cells at 8.8 uM after 24 hrs by high throughput fluorescence microscopy relative to control. The method in brief: as §3
The subject of assay [19] is H4. Put plainly: Increase in light chain 3-GFP+ autophagosome vesicle area per cell in human H4 cells at 8.5 uM after 24 hrs by high throughput fluorescence microscopy relative to control. The method in brief: as §3
Assay [20] has as its system H4. Put plainly: Induction of light chain 3-GFP level in human H4 cells at 8.5 uM after 24 hrs by high throughput fluorescence microscopy relative to control. The method in brief: as §2
In assay [21] the test system is H4. Put plainly: Increase in light chain 3-GFP+ autophagosome vesicle number per cell in human H4 cells at 8.5 uM after 24 hrs by high throughput fluorescence microscopy relative to control. The method in brief:
as §2

The test system of assay [22] is H4. Put plainly: Increase in light chain 3-GFP+ autophagosome vesicle intensity per cell in human H4 cells at 8.5 uM after 24 hrs by high throughput fluorescence microscopy relative to control. The method in brief: as §4
For assay [23], the system named is H4. The assay can be described thus: Increase in light chain 3-GFP+ autophagosome vesicle number per cell in human H4 cells at 6.4 uM after 24 hrs by high throughput fluorescence microscopy relative to control. The method in brief: as §4
Assay [24] relates to H4. Put plainly: Induction of light chain 3-GFP level in human H4 cells at 6.4 uM after 24 hrs by high throughput fluorescence microscopy relative to control. The method in brief:
as §2

Assay [25] relates to H4. The assay can be described thus: Increase in light chain 3-GFP+ autophagosome vesicle area per cell in human H4 cells at 6.4 uM after 24 hrs by high throughput fluorescence microscopy relative to control. The method in brief: as §3
In assay [26] the test system is H4. The assay can be described thus: Increase in light chain 3-GFP+ autophagosome vesicle intensity per cell in human H4 cells at 6.4 uM after 24 hrs by high throughput fluorescence microscopy relative to control. The method in brief:
as §4

In assay [27] the test system is H4. Put plainly: Induction of light chain 3-GFP level in human H4 cells at 13.2 uM after 24 hrs by high throughput fluorescence microscopy relative to control. The method in brief: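 H4 cells stably expressing LC3-GFP, kept in DMEM/10% FBS at 37°C, 5% CO2, were seeded in 96-well plates and exposed to compound for 24 h. Cells were then fixed in 4% paraformaldehyde and stained with 3 μg/ml DAPI. Automated fluorescence microscopy scored the number, size and intensity of LC3-GFP spots. Values are percent of DMSO wells, in triplicate, mean ± SD. Rapamycin served as positive control.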

The subject of assay [28] is H4. The assay can be described thus: Increase in light chain 3-GFP+ autophagosome vesicle intensity per cell in human H4 cells at 13.2 uM after 24 hrs by high throughput fluorescence microscopy relative to control. The method in brief:
(§5)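 H4 cells stably expressing LC3-GFP, seeded in 96-well plates and exposed to compound for 24 h; fixed in 4% paraformaldehyde, nuclei stained with 3 μg/ml DAPI. Automated fluorescence microscopy scored number, size and intensity of LC3-GFP spots; values expressed relative to DMSO-treated wells, rapamycin positive control. Triplicate wells, mean ± SD; experiments repeated three times.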

The test system of assay [29] is H4. Put plainly: Increase in light chain 3-GFP+ autophagosome vesicle area per cell in human H4 cells at 13.2 uM after 24 hrs by high throughput fluorescence microscopy relative to control. The method in brief: as §5
Assay [30] has as its system H4. The assay can be described thus: Increase in light chain 3-GFP+ autophagosome vesicle number per cell in human H4 cells at 13.2 uM after 24 hrs by high throughput fluorescence microscopy relative to control. The method in brief:
as §5

Consider `O=C(Nc1ccccc1)c1cc([N+](=O)[O-])ccc1Cl`, for which the Activity in the assay with H4 [1] was 29.9%; in the assay on H4 [2], 128.11%; in the assay with H4 [3] it was 87.58%; with H4 [4], 93.22%; in the assay on H4 [5], 89.29%; with H4 [6] it was 137.98%. Also, the Activity stood at 106.33% in the assay on H4 [7]; 105.38% with H4 [8]; 44.5% in the assay on H4 [9]; 166.91% in the assay on H4 [10]; 40.32% in the assay with H4 [11].

For the compound `O=C(/C=C/c1ccc(O)c(O)c1)OCCc1ccccc1` [CAFFEIC ACID PHENETHYL ESTER], the Activity with H4 [12] turned out to be 69.14%; in the assay with H4 [13], 147.15%; in the assay with H4 [3] it was 128.4%; with H4 [14] it was 86.89%; with H4 [4] it was 120.18%; with H4 [15], 146.2%. Moreover, the Activity stood at 106.53% in the assay on H4 [5]; 71.17% in the assay with H4 [16]; 122.08% with H4 [7]; 150.18% in the assay with H4 [17]; 160.43% in the assay on H4 [18].

In the case of `Cc1coc2c1C(=O)C(=O)c1c-2ccc2c1CCCC2(C)C` [TANSHINONE IIA], the Activity in the assay on H4 [19] was 264.51%; in the assay on H4 [20], 79.77%; in the assay on H4 [21] it was 210.24%; in the assay with H4 [22] it was 273.72%.

`CNC(=O)[C@H](Cc1c[nH]c2ccccc12)NC(=O)[C@@H](CC(=O)NO)CC(C)C` [ILOMASTAT]: the Activity with H4 [1] was 25.77%; in the assay with H4 [3], 115.08%; in the assay on H4 [4], 104.88%; in the assay with H4 [5], 107.46%; in the assay with H4 [7], 129.48%; in the assay with H4 [9], 32.3%. Besides, the Activity was determined as 154.31% in the assay on H4 [23]; 143.94% in the assay on H4 [24]; 171.42% with H4 [25]; 196.42% in the assay on H4 [26]; 30.69% in the assay on H4 [11].

On to `O[C@H]1[C@H](O)[C@@H](O)CN2CC[C@H](O)[C@H]12` [CASTANOSPERMINE], for which the Activity with H4 [1] is 36.45%; with H4 [27], 157.35%; in the assay on H4 [28], 171.2%; with H4 [3], 84.26%; with H4 [4] it was 88.75%; in the assay with H4 [29] it was 174.29%. Further, the Activity in the assay with H4 [5] is 85.6%; in the assay on H4 [7], 83.53%; in the assay on H4 [30], 156.81%; in the assay on H4 [9] it was 40.02%; in the assay on H4 [11] it was 37.35%.

For the origin of these results see ChEMBL document CHEMBL1145471, “Small molecule regulators of autophagy identified by an image-based high-throughput screen” (Proc Natl Acad Sci U S A, 2007).
